≈ marks a conversion by molar mass, not a printed value.
Assays:
[1] = EFdA/CSIC stability in the film polymer solution; assay type: physicochemical; details: 25°C/65% R.H. and 40°C/75% R.H., 4 weeks
How it was run: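 Drug-loaded aqueous PVA (7%, w/w) film-casting solution, about 0.5 ml per vial, was sealed against evaporation and light. EFdA: Zorbax C18, 0.4% phosphoric acid/methanol gradient, 0.8 ml/min, UV 260 nm. CSIC: Gemini C18, acetonitrile-0.075% TFA (40:60), 1.2 ml/min, UV 302 nm.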

[2] = test system: HIV-1; details: read-out: EC50 of CSIC; cited from earlier work
[3] = CSIC solubility in water and solubilizer solutions; assay type: physicochemical; details: water
How it was run: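 Excess CSIC was rotated at moderate speed in the solubilizer solutions at ambient temperature for 120 h. The mixture was filtered through a 0.2 µm membrane, and the filtrate was assayed by HPLC. HPLC conditions: Gemini C18 column, isocratic acetonitrile-0.075% (v/v) TFA (40:60) at 1.2 ml/min, UV detection at 302 nm, room temperature, total peak area against a linear least-squares calibration. LOQ was 0.5 µg/ml.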

[4] = In vitro cytotoxicity, MTT assay; assay type: cell-based; details: human, HEC-1A cells
How it was run: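 HEC-1A cells were grown in McCoy's 5A with 10% FBS and penicillin/streptomycin at 37°C, 5% CO2, then seeded at 1×10⁴ cells/well. After 24 h, free drug (5 ng/ml–50 µg/ml) or film at the equivalent dose, or placebo film, was added for 24 h. MTT (5 mg/ml stock) was added in fresh medium for 3 h at 37°C. Formazan was dissolved in DMSO and absorbance read at 595 nm.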

**Q.** With `NC(=O)c1[nH]c2ccc(Cl)cc2c1S(=O)(=O)c1ccccc1` [CSIC, 5-chloro-3-phenylsulfonylindole-2-carboxamide] as the molecule, how does the “loss of drug content in film polymer solution” value [1] read?
**A.** Its value is “No loss of drug content”.

**Q.** And the EC50 [2]?
**A.** Its EC50 is 1.2 nM.

**Q.** What about the solubility [3] of the same molecule?
**A.** Its solubility is under 0.5 µg/mL.

**Q.** What about the CC50 at 24 h [4] of the same molecule?
**A.** Its CC50 at 24 h is 11.4 ± 2.8 µg/mL (≈ 34.1 µM).

**Q.** With `C#C[C@]1(CO)O[C@@H](n2cnc3c(N)nc(F)nc32)C[C@@H]1O` [EFdA, 4’-ethynyl-2-fluoro-2’-deoxyadenosine] as the molecule, how does the “loss of drug content in film polymer solution” value [1] read?
**A.** The value was “No loss of drug content”.

**Q.** And the CC50 at 24 h [4]?
**A.** The CC50 at 24 h was over 50 µg/mL.

Source: article PMC4529374 (Pharmaceutical research, 2015)
